Source: PubChem
H9c2 TAG inh: reduces triacylglycerol accumulation in H9c2 cells | AID 651582 | 0.66% of 230,000 active | inhibition, % at 12.5 µM | Nile Red lipid (TAG) fluorescence; cells loaded with 200 µM oleic acid;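 active = pattern-corrected inhibition of lipid staining of at least 50% with the nuclear-stain viability signal not falling by more than 50%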
CXCR6 block: inhibitors of human CXCR6 receptor; O00574; CHO-K1 PathHunter CXCR6 beta-arrestin, luminescence; inhibition, % at 20 µM; 0.36% of 360,000 active; AID 602244; in the data active = inhibition above about 34%, passing the limit was not always enough;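 note: antagonist mode with CXCL16 agonist at 10 nM final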
CCR6 antag: blocks CCL20-driven beta-arrestin recruitment at human CCR6. 0.49% of 340,000 active. inhibition, % at 20 µM. P51684. CHO-K1 CCR6 PathHunter beta-arrestin, luminescence, CCL20-stimulated;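 active = compounds whose inhibition of the agonist-driven luminescence signal at 20 µM reaches about 50%, limit read from the data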;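 note: cells stimulated with CCL20 at 14 nM final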
APJ antag: APJ receptor antagonism. inhibition, % at 20 µM. CHO-K1 APJ beta-arrestin complementation, luminescence. 0.32% of 330,000 active. AID 2521;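 active = inhibition above about 40% at 20 µM, limit read from the data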;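 note: cells challenged with 10 nM apelin-13 agonist together with compound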
Target sequence (P35414 whole entry, looked up): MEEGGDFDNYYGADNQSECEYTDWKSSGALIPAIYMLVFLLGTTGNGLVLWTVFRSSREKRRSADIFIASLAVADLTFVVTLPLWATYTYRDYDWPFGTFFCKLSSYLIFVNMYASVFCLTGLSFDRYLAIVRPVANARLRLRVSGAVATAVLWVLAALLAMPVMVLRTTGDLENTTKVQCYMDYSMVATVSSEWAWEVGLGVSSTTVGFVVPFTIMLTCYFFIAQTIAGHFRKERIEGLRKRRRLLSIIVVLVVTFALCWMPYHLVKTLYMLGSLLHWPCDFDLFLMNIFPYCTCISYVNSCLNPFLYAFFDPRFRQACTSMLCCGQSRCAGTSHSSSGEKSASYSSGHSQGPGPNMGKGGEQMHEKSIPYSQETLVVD
EBI2 antag: antagonists of human EBI2 receptor; P32249; EBI2 beta-arrestin recruitment, luminescence, 7a,25-OHC stimulated; inhibition, % at 5 µM; 0.81% of 360,000 active; AID 651636; in the data active = inhibition above about 38%;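 note: enzyme fragment complementation signal reports receptor beta-arrestin coupling in cells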
Target sequence (P32249 whole entry, looked up, the tested form may be a part): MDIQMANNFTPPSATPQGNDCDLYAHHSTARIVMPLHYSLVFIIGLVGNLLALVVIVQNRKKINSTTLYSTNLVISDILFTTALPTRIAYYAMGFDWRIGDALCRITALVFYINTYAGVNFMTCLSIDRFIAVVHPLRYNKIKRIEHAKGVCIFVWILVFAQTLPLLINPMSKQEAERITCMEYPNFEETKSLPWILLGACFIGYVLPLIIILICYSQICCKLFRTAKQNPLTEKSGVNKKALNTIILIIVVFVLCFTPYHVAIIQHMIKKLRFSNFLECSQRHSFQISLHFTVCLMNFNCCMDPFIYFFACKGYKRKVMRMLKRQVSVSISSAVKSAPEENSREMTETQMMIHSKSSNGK
APJ agonist: activates the human apelin receptor APJ | P35414 | CHO-K1 APJ PathHunter beta-arrestin, luminescence; 0% DMSO wells, 100% apelin | activation, % at 20 µM | 0.11% of 330,000 active | AID 2520;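 active = activation more than six SD over the plate average, tested at 20 µM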
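Material: engineered CHO-K1 APJ arrestin reporter cells; amount: 1000 CHO-K1 reporter cells seeded per well; incubation: compound stimulation 90 min at 25 °C, detection 60 min; signal: luminescent beta-gal fragment complementation, chemiluminescent substrate; read-out basis: APJ agonist activity; controls: DMSO-only wells as negative, 10 nM Apelin-13 as positive control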
H9c2 TAG conf: confirmation of triacylglycerol accumulation inhibitors; shares compounds with H9c2 TAG inh; H9c2 lipid accumulation, Nile Red fluorescence; cells loaded with 200 µM oleic acid; inhibition, % at 12.5 µM; 71% of 990 active; AID 651629;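 active = mean inhibition across replicates of 40% or more; inactive = mean inhibition below 40%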
EBI2 conf: EBI2 (human) antagonism, single concentration confirmation. shares compounds with EBI2 antag. EBI2 beta-arrestin luminescence, 7a,25-OHC antagonism. inhibition, % at 5 µM. 29% of 2,400 active. AID 651997;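 active = inhibition of at least 50%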
EBI2 ag: counter-screen for EBI2 antagonists: EBI2 agonist activity; shares compounds with EBI2 antag; EBI2-expressing cells, agonist mode, luminescence, 60 min; 0% vehicle, 100% 7α,25-dihydroxycholesterol control; activation, % at 5 µM; 2,400 tested, under 10 active;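 active = activation of at least 50%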
bGal cs: inhibits E. coli beta-galactosidase, counter-screen for EBI2 antagonists | shares compounds with EBI2 antag | purified beta-galactosidase, luminescent Galacton Star, 15 min | inhibition, % at 5 µM | 1% of 2,400 active | AID 652176;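 active = replicate-average signal at least 3 plate SD below neutral wells, shown as high inhibition, flagging enzyme-inhibiting false positives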;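 note: higher means stronger loss of beta-gal luminescence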
Each line names hits and unclear results; the compound was inactive in the other large screens (follow-up assays come after a bar, where shown). In the library only some 1.9% were active in any assay of this set; here they are far more common.

Clc1ccc(-c2csc3ncnc(Cl)c23)cc1	none
O=S(=O)(c1ccc(S(=O)(=O)N(Cc2ccccc2)Cc2ccco2)cc1)N1CCCC1	none (no result: H9c2 TAG inh)
COc1ccccc1NS(=O)(=O)c1cccc(NC(=O)c2cncc(Br)c2)c1	none
COc1ccc(S(=O)(=O)N2CCC(C(=O)NCc3ccc(C)cc3)CC2)cc1	EBI2 antag 66 (no result: H9c2 TAG inh) | EBI2 conf 55 | EBI2 ag inactive | bGal cs inactive
CCCCC(=NCCc1c(C)[nH]c2ccc(OC)cc12)C1=C(O)CC(c2ccccc2)CC1=O (centres undefined)	H9c2 TAG inh 61, EBI2 antag 51 | H9c2 TAG conf 66 | EBI2 conf inactive | EBI2 ag inactive | bGal cs inactive
COc1ccc([C@H]2CC(=O)C=C(c3ccc(OC)c(OC)c3)C2)cc1	EBI2 antag 46 | EBI2 conf inactive | EBI2 ag inactive | bGal cs inactive
c1ccc(N(c2ccccc2)c2nc(N3CCCC3)nc(-n3ccnc3)n2)cc1	H9c2 TAG inh 60, EBI2 antag 40 | H9c2 TAG conf 43 | EBI2 conf inactive | EBI2 ag inactive | bGal cs inactive
CCOc1ccc(OCC)c(NC(=O)CN(c2ccc(C)cc2)S(=O)(=O)c2c(C)noc2C)c1	H9c2 TAG inh 53, EBI2 antag 72 | H9c2 TAG conf 46 | EBI2 conf inactive | EBI2 ag inactive | bGal cs inactive
C[C@H](NC(=O)c1ccc(C(C)(C)C)cc1)C(=O)N1CCN(C/C=C/c2ccccc2)CC1	EBI2 antag 72 | EBI2 conf 54 | EBI2 ag inactive | bGal cs inactive
CCCn1c(N)c(N(CCOC)C(=O)COC(=O)COc2c(C)cc(C)cc2C)c(=O)[nH]c1=O	none (no result: CCR6 antag, APJ antag, APJ agonist)
CSc1ccc(/C=C/C(=O)c2ccc(NC(=O)Cc3ccccc3)cc2)cc1	H9c2 TAG inh 59, EBI2 antag 92 | H9c2 TAG conf inactive | EBI2 conf 80 | EBI2 ag inactive | bGal cs inactive
COc1cccc2sc(Nc3nc(-c4cc5ccccc5oc4=O)cs3)nc12	H9c2 TAG inh 58, EBI2 antag 46 (no result: APJ antag, APJ agonist) | H9c2 TAG conf 87 | EBI2 conf inactive | EBI2 ag inactive | bGal cs inactive
Cc1cc(C)cc(CC(=O)N2CCC2(C)C(=O)NS(=O)(=O)c2ccc(Cl)s2)c1 (centres undefined)	H9c2 TAG inh 75 (no result: CCR6 antag, APJ antag, APJ agonist) | H9c2 TAG conf inactive
COc1ccccc1N=c1scc(-c2ccc3c(c2)NC(=O)CO3)n1CC1CCCO1 (centres undefined)	none
CCCCNc1c(-c2ccc(-c3ccc(C(C)=O)cc3)c(OC)c2)nc2cc(C)ccn12	H9c2 TAG inh 58, EBI2 antag 67 | H9c2 TAG conf 41 | EBI2 conf 52 | EBI2 ag inactive | bGal cs inactive
CCOc1ccccc1C(=O)Nc1ccc(S(=O)(=O)Nc2nccc(C)n2)cc1	none
COc1cc(C#Cc2c(-c3cncn3C)n(C)c3ccc(-c4cc(OC)c(OC)c(OC)c4)cc23)cc(OC)c1	H9c2 TAG inh 61, EBI2 antag 50 | H9c2 TAG conf 77 | EBI2 conf inactive | EBI2 ag inactive | bGal cs inactive
Oc1cccc2c(NC(=S)Nc3ccc(OC(F)F)cc3)cccc12	EBI2 antag 45 (no result: H9c2 TAG inh) | EBI2 conf inactive | EBI2 ag inactive | bGal cs inactive
CC(=O)C(Cc1ccccc1)NC(=O)COc1ccc2c(c1)OCO2 (centres undefined)	none
O=C(CCCN1C(=O)/C(=C/c2cccs2)SC1=S)NNC(=O)c1ccc(F)cc1	EBI2 antag 63 | EBI2 conf inactive | EBI2 ag inactive | bGal cs inactive
CC(Oc1ccccc1F)C(=O)Nc1ccc2ccccc2c1 (centres undefined)	none
O=C(CCC(=O)N1CCOc2ccc(Cl)cc21)NCCCN1CCN(c2ccccc2F)CC1	none
CC(C)Cc1nc2sc3c(NCc4ccco4)ncnc3c2c2c1COC(C)(C)C2	H9c2 TAG inh 54, EBI2 antag 47 | H9c2 TAG conf 47 | EBI2 conf inactive | EBI2 ag inactive | bGal cs inactive
COc1ccc(C(=O)N2CCN(c3ccc(C)cc3)CC2)cc1OC	none
Cc1ncc(CN2CCCCC2C(=O)Nc2ccc(Oc3ccccc3)nc2)cn1 (centres undefined)	none
COc1ccc2nc(SCC(=O)N3CC(=O)Nc4ccccc43)c(C#N)cc2c1	H9c2 TAG inh 54, EBI2 antag 57 | H9c2 TAG conf inactive | EBI2 conf inactive | EBI2 ag inactive | bGal cs inactive
COc1ccccc1-c1cc(NC=O)c2ncc(-c3cccc(C(=O)N(C)C)c3)n2c1	H9c2 TAG inh 59, EBI2 antag 75 (no result: CCR6 antag, APJ antag, APJ agonist) | H9c2 TAG conf 68 | EBI2 conf inactive | EBI2 ag inactive | bGal cs inactive
c1ccc(OCCNc2nc(NCC3CC3)nc3cc(-c4ccccc4)sc23)cc1	H9c2 TAG inh 57, EBI2 antag 68 (no result: CCR6 antag, APJ antag, APJ agonist) | H9c2 TAG conf 41 | EBI2 conf 62 | EBI2 ag inactive | bGal cs inactive
O=C1CCCC2=C1C1(CCCC1)N=C(Nc1nc3ccccc3o1)N2	none (no result: CCR6 antag, APJ antag, APJ agonist)
COC(=O)c1ccc(NC(=O)c2ccc3c(c2)NC(=O)C2CCCN32)cc1 (centres undefined)	none (no result: H9c2 TAG inh, CXCR6 block, CCR6 antag, EBI2 antag)
CC(Cc1ccccc1)NC(=O)CCNNC(=O)c1ccncc1 (centres undefined)	none (no result: CCR6 antag, APJ antag, APJ agonist)
Clc1ccc(C2Nc3cccc4cccc(c34)N2)c(Cl)c1	none (no result: APJ antag, APJ agonist)
CCNc1c(C(=O)O)ccc2c1C(=O)c1ccccc1C2=O	none
O=C(Nc1cccc(-c2csc(Nc3cccc(C(F)(F)F)c3)n2)c1)c1cc([N+](=O)[O-])cc(C(F)(F)F)c1	H9c2 TAG inh 58, EBI2 antag 47 | H9c2 TAG conf 56 | EBI2 conf inactive | EBI2 ag inactive | bGal cs inactive
Oc1cccc(/C=N/Nc2cc(N3CCOCC3)nc(N3CCOCC3)n2)c1	none
O=C(O)c1cccc(NC(=O)c2ccc3c(c2)C(=O)N(Cc2ccco2)C3=O)c1	none
CCCCSc1nc2ccc(Nc3nc(N4CCOCC4)nc(N4CCOCC4)n3)cc2s1	H9c2 TAG inh 80, EBI2 antag 46 | H9c2 TAG conf 97 | EBI2 conf inactive | EBI2 ag inactive | bGal cs inactive
